Here are results for three molecules from ChEMBL document CHEMBL2021777 (J Med Chem, 2012).

Data set [1] deals with Neuronal acetylcholine receptor; alpha3/beta2 (Rattus norvegicus, UniProt P04757+P12390). The data set is described as follows: Displacement of [3H] epibatidine from rat alpha3beta2 nAChR by beta scintillation counting. The data set is classed as protein-complex assay.
In data set [2] the target is T1, Neuronal acetylcholine receptor; alpha4/beta2 (Rattus norvegicus, UniProt P09483+P12390). Put plainly: Displacement of [3H] epibatidine from rat alpha4beta2 nAChR by beta scintillation counting. The data set is classed as protein-complex assay.
T1 sequence (P09483 whole entry): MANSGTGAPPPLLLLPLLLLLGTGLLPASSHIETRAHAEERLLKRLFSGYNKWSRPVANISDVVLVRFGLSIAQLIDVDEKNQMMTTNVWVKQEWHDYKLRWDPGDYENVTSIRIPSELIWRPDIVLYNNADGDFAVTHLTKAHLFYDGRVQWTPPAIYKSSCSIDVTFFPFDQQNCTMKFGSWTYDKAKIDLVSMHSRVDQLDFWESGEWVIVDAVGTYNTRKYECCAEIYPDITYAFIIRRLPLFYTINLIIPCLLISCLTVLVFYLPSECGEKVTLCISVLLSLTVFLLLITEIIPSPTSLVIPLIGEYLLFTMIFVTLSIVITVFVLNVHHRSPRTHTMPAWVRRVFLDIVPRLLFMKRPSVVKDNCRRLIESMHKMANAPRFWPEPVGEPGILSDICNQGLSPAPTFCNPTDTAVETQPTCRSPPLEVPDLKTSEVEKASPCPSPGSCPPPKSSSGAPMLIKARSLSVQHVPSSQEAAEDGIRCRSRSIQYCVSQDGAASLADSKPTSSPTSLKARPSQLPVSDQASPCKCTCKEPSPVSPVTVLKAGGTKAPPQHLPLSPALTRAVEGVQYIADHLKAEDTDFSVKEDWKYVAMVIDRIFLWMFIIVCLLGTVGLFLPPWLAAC
T1 sequence (P12390 whole entry): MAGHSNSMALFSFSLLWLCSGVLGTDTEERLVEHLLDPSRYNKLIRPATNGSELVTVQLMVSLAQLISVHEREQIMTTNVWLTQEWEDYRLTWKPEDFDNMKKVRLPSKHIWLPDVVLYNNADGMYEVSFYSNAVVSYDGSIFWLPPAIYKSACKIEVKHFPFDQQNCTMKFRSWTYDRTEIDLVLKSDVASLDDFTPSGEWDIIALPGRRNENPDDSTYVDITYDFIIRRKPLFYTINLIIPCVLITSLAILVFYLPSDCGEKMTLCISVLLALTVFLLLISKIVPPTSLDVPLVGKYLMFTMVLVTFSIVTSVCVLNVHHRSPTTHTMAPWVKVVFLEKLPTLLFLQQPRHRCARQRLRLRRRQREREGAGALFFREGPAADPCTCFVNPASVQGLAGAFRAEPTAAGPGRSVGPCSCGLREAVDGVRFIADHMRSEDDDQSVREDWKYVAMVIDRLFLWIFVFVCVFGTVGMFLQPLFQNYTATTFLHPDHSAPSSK
The target in data set [3] is T1, Neuronal acetylcholine receptor; alpha4/beta2. The data set is described as follows: Displacement of [3H] epibatidine from rat alpha4beta2* nAChR in rat forebrain by beta scintillation counting.
Data set [4] addresses T2, 5-hydroxytryptamine receptor 3A (Homo sapiens) (UniProt P46098).
T2 sequence (whole entry): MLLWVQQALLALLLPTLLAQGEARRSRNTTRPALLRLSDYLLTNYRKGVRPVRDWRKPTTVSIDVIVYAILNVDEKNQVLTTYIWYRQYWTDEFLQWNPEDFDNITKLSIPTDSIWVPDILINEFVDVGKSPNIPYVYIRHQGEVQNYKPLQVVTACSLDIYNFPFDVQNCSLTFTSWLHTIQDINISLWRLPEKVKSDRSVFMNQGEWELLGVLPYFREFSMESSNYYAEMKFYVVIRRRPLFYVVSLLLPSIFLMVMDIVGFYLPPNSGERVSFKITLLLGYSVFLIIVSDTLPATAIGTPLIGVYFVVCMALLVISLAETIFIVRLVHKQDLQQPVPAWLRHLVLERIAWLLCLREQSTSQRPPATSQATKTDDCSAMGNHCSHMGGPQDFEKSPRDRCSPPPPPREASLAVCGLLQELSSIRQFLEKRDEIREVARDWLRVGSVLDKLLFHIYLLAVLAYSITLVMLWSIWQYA
Put plainly: Displacement of [3H]LY278584 from 5-HT3 at 10 uM.

The target of data set [5] is T3, Alpha-1A adrenergic receptor (Homo sapiens) (UniProt P35348).
T3 sequence (whole entry): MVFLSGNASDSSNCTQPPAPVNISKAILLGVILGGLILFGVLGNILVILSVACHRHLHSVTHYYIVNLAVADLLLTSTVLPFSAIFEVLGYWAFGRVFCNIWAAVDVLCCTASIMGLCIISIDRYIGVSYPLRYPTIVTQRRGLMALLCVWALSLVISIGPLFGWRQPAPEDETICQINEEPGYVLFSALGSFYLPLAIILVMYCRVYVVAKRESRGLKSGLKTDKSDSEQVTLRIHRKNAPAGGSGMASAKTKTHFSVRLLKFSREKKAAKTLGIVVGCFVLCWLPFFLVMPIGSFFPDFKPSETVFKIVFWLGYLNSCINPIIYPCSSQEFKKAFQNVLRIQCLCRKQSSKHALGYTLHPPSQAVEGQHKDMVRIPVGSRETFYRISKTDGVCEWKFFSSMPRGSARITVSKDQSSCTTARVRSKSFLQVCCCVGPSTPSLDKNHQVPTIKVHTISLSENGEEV
Put plainly: Displacement of [3H]Prazosin from alpha1A adrenergic receptor at 10 uM.

Data set [6] addresses T4, Alpha-2C adrenergic receptor (Homo sapiens) (UniProt P18825).
T4 sequence (whole entry): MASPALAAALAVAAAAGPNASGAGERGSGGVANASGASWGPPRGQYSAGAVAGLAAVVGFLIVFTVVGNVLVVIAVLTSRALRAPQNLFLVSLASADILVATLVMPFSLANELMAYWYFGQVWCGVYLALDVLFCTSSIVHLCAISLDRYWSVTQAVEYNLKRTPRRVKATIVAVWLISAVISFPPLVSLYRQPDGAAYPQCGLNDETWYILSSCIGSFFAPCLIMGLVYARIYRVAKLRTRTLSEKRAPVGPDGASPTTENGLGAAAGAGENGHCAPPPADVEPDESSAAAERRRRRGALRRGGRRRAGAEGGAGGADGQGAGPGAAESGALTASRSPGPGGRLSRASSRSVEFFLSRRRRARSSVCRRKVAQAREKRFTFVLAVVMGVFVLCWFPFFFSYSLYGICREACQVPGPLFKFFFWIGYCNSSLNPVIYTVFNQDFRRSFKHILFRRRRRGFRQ
Put plainly: Displacement of [3H]Clonidine from alpha2C adrenergic receptor at 10 uM.

Data set [7] deals with Beta-2 adrenergic receptor (Homo sapiens) (UniProt P07550). The data set is described as follows: Displacement of [125I]Iodopindolol from beta2 adrenergic receptor at 10 uM.
Beta-2 adrenergic receptor (Homo sapiens), sequence (P07550 whole entry, looked up): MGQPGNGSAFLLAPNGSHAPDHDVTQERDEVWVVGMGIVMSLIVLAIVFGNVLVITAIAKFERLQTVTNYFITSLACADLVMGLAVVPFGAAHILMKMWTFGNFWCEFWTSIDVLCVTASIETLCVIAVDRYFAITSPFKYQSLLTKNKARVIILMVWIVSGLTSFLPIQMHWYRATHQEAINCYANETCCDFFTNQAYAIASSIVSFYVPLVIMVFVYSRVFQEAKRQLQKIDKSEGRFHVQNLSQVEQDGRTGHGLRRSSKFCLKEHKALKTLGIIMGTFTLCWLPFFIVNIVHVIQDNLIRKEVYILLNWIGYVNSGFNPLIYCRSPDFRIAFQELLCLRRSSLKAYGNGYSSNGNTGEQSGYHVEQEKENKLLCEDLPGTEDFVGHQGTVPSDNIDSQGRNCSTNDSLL
The target in data set [8] is Muscarinic acetylcholine receptor M3 (Homo sapiens) (UniProt P20309). Put plainly: Displacement of [3H]QNB from M3 receptor at 10 uM.
Muscarinic acetylcholine receptor M3 (Homo sapiens), sequence (P20309 whole entry, looked up): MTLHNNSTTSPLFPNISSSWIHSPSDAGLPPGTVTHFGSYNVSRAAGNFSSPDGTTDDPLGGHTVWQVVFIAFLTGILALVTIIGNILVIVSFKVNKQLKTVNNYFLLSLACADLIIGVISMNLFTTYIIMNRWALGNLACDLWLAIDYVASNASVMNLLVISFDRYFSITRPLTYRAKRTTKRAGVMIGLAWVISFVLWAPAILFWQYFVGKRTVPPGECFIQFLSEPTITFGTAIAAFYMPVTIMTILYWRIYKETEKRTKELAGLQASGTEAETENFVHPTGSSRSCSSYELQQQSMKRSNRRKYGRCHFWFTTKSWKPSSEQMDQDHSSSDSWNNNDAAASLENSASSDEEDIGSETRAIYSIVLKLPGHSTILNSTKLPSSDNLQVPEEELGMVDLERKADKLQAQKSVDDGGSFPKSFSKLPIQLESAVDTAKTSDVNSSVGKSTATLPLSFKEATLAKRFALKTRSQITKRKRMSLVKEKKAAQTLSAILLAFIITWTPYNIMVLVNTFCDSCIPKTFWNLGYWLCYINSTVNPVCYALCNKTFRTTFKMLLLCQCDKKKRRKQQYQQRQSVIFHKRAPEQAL
Data set [9] concerns the target T5, Muscarinic acetylcholine receptor M5 (Homo sapiens) (UniProt P08912).
T5 sequence (whole entry): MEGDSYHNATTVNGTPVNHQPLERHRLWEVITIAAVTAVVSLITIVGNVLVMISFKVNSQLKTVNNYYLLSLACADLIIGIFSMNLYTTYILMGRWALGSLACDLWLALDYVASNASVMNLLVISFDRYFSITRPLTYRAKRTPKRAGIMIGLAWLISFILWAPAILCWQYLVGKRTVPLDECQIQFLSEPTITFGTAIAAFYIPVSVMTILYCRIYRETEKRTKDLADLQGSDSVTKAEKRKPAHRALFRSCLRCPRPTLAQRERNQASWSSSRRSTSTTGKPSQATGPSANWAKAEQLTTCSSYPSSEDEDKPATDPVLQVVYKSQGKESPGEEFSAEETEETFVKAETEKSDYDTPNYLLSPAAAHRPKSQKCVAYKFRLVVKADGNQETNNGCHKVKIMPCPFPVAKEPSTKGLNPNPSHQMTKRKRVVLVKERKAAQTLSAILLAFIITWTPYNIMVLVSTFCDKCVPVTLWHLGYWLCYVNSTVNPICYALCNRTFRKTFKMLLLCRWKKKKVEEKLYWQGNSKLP
The data set is described as follows: Displacement of [3H]QNB from M5 receptor at 10 uM.

Data set [10] addresses Delta-type opioid receptor (Homo sapiens) (UniProt P41143). The data set is described as follows: Displacement of [3H]DADLE from delta opioid receptor at 10 uM.
In data set [11] the target is Kappa-type opioid receptor (Homo sapiens) (UniProt P41145). The data set is described as follows: Displacement of [3H]U69593 from kappa opioid receptor at 10 uM.
Kappa-type opioid receptor (Homo sapiens), sequence (P41145 whole entry): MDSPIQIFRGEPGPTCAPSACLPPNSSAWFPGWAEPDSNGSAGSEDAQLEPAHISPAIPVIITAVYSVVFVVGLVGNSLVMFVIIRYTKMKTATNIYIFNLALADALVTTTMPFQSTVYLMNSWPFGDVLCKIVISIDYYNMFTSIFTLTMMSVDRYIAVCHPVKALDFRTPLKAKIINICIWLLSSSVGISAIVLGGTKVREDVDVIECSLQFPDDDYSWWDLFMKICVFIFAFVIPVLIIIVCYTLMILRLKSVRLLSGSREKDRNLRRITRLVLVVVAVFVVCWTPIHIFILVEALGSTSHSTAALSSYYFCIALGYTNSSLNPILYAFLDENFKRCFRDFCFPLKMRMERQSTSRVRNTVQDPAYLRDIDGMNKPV
Data set [12] addresses Sigma non-opioid intracellular receptor 1 (Homo sapiens) (UniProt Q99720). Put plainly: Displacement of [3H]Pentazocine from sigma1 receptor at 10 uM.
Data set [13] can be described thus: Metabolic stability in mouse liver microsomes assessed as compound remaining at 1 uM after 1 hr. The data set is classed as ADME, Microsome. Conditions: read-out: Stability. A digest of the protocol:
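Compound at 1 μM incubated for 1 h with human or mouse liver microsomes; percent of parent remaining unchanged.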

A short description of data set [14]: Inhibition of CYP1A up to 10 uM. The data set is classed as ADME. Summed up: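 Percent inhibition of CYP isoforms (CYP1A, CYP2C9, CYP2C19, CYP2D6, CYP3A; CYP1A2 reported) with test compound at concentrations up to 10 μM.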
The species entered for data set [15] is Rattus norvegicus. Put plainly: Displacement of radioligand from benzodiazepine receptor in rat brain. The data set is classed as tissue-based. To be noted: concentration not given here.

pKi: −log10 of the molar value.

Sigma non-opioid intracellular receptor 1 (Homo sapiens), sequence (Q99720 whole entry): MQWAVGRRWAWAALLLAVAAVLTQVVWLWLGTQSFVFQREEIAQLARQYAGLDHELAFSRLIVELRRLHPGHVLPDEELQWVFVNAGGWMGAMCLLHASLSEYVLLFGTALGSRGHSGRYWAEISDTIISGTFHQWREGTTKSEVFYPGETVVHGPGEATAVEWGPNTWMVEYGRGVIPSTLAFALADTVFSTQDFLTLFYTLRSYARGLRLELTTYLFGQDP
Delta-type opioid receptor (Homo sapiens), sequence (P41143 whole entry): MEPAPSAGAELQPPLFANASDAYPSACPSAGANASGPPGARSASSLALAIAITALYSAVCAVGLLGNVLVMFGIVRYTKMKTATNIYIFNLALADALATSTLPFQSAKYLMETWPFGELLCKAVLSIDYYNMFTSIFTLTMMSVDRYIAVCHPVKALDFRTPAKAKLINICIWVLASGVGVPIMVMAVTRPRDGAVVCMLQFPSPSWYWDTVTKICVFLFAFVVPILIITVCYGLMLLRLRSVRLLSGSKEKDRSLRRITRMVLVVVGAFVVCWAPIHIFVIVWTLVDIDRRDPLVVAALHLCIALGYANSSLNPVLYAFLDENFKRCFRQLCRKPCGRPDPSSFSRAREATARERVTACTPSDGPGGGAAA
Neuronal acetylcholine receptor; alpha3/beta2, sequence (P04757 whole entry): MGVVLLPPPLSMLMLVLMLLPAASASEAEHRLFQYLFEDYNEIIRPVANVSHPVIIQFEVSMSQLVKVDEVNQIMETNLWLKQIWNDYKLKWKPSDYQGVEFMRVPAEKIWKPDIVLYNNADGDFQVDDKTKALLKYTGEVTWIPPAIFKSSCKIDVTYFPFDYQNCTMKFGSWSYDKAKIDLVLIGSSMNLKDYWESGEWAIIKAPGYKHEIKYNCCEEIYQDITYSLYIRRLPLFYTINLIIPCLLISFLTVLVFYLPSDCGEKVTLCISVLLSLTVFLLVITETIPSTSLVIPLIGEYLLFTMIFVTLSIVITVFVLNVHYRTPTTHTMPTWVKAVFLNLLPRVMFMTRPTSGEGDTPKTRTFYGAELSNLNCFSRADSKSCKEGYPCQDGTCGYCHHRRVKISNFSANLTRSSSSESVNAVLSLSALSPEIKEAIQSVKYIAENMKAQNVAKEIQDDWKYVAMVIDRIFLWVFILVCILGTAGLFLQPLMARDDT
Neuronal acetylcholine receptor; alpha3/beta2, sequence (P12390 whole entry): as the sequence (P12390 whole entry) above

For `OCC[C@H]1C[C@@H]1c1cncc(OC[C@@H]2CCN2)c1`, the results for the pKi in data set [1], in data set [2] and in [3] were 8.52, 10.00 and 9.30, respectively. The inhibition in data set [4] was 38.3%; in data set [5] it was -1.6%; in [6] it was 17.6%; in [7], -4.5%; in data set [8] it was 0%; in data set [9] it was -4.4%. Also, the inhibition in data set [10] is 0.8%; in [11] it was 3.7%; in data set [12] it was 0.5%; in data set [15], 29.2%. For the same molecule, the remaining at 1 h, 1 µM in data set [13] is 80%. For the same molecule, the “inhibition (INH)” value in [14] is “<= 25%”.

In the case of `COCC[C@H]1C[C@@H]1c1cncc(OC[C@@H]2CCN2)c1`, the results for the pKi in data set [1], in data set [2] and in data set [3] were 8.62, 10.00 and 9.52, respectively. The inhibition in data set [4] was 42.4%; in data set [5], -1.6%; in data set [6] it was 30.6%; in data set [7], 3%; in [8], 9.6%; in data set [9] it was -1.1%. Moreover, the inhibition is -4.2% in data set [10], 7.2% in data set [11], 58.7% in data set [12] and 26.6% in data set [15]. For the same molecule, the remaining at 1 h, 1 µM in data set [13] amounted to 84%. For the same molecule, in data set [14], the “inhibition (INH)” value is “<= 25%”.

As to `CNC(=O)OCC[C@H]1C[C@@H]1c1cncc(OC[C@@H]2CCN2)c1`, the pKi was 8.01 in data set [1], 9.22 in [2] and 8.77 in [3]. The inhibition in [4] is 23.5%; in data set [5] it was 2.5%; in data set [6], 42%; in data set [7], 22.1%; in data set [8] it was 30.2%; in data set [9], -8.7%. The inhibition in data set [10] was -4.4%; in data set [11], 19.1%; in data set [12], 3.9%; in [15], 2%. Moreover, the remaining at 1 h, 1 µM in data set [13] turned out to be 98%. The “inhibition (INH)” value in data set [14] is “<= 25%”.
